The record followed here is ChEMBL document CHEMBL4118253, “Expedient synthesis and biological evaluation of alkenyl acyclic nucleoside phosphonate prodrugs” (Bioorg Med Chem, 2018).

The test system of series [1] is Influenza A virus H3N2. The series is described as follows: Antiviral activity against Influenza A virus H3N2 infected in MDCK cells assessed as inhibition of virus-induced cytopathicity by MTS assay. It counts as functional, organism-based.
Series [2] concerns Influenza A virus. The series is described as follows: Antiviral activity against Influenza A virus H1N1 infected in MDCK cells assessed as inhibition of virus-induced visual cytopathicity. It counts as functional, organism-based.
Series [3] concerns Influenza A virus. The series is described as follows: Antiviral activity against Influenza A virus H1N1 infected in MDCK cells assessed as inhibition of virus-induced cytopathicity by MTS assay. It counts as functional, organism-based. For orientation: Cytopathic effects are the visible damage that an infection or toxin causes in cultured cells.
For series [4], the system named is Influenza B virus. The series is described as follows: Antiviral activity against Influenza B virus infected in MDCK cells assessed as inhibition of virus-induced visual cytopathicity. It counts as functional, organism-based.
The subject of series [5] is Influenza B virus. The series is described as follows: Antiviral activity against Influenza B virus infected in MDCK cells assessed as inhibition of virus-induced cytopathicity by MTS assay. It counts as functional, organism-based.
Series [6] has as its system Influenza A virus H3N2. The series is described as follows: Antiviral activity against Influenza A virus H3N2 infected in MDCK cells assessed as inhibition of virus-induced visual cytopathicity. It counts as functional, organism-based.
Series [7] is described as follows: Cytotoxicity against MDCK cells assessed as alteration of cell morphology by microscopic analysis. It counts as cell-based, Canis lupus familiaris. The following applies: dog.
In the next series the test system is Human alphaherpesvirus 2. The series is described as follows: Antiviral activity against Herpes simplex virus 2 G infected in HEL cells assessed as inhibition of virus-induced cytopathicity. It counts as functional, organism-based. The following applies: Human alphaherpesvirus 2, strain G.
The test system of the next series is Human coronavirus 229E. Nature of the series: Antiviral activity against Human coronavirus 229E infected in HEL cells assessed as inhibition of virus-induced cytopathicity. It counts as functional, organism-based.
Series [8] concerns Human alphaherpesvirus 1. The series is described as follows: Antiviral activity against acyclovir-resistant thymidine kinase deficient Herpes simplex virus 1 KOS infected in HEL cells assessed as inhibition of virus-induced cytopathicity. Conditions: Human alphaherpesvirus 1, KOS. It counts as functional, organism-based.
Series [9] concerns Human alphaherpesvirus 3. Nature of the series: Antiviral activity against thymidine kinase deficient Varicella-Zoster virus infected in HEL cells assessed as reduction in virus plaque formation. It counts as functional, organism-based. Conditions: Human alphaherpesvirus 3, HEL.
In series [10] the test system is Human betaherpesvirus 5. The series is described as follows: Antiviral activity against Human cytomegalovirus AD169 infected in HEL cells assessed as inhibition of virus-induced cytopathicity. It counts as functional, organism-based. The following applies: Human betaherpesvirus 5, AD169, HEL.
Series [11] relates to Vesicular stomatitis virus. Nature of the series: Antiviral activity against Vesicular stomatitis virus infected in human HeLa cells assessed as inhibition of virus-induced cytopathicity. It counts as functional, organism-based.
The nature of series [12]: Cytotoxicity against African green monkey Vero cells assessed as alteration of cell morphology by microscopic analysis. It counts as cell-based. The following applies: chlorocebus sabaeus. The procedure, abridged: (§1)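 The value is the minimal cytotoxic concentration (MCC), the lowest concentration that causes a microscopically visible change in cell morphology. It was read in the same HEL or Vero cell cultures used for the antiviral tests.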

For a further series, the system named is Punta Toro virus. Nature of the series: Antiviral activity against Punta Toro virus infected in African green monkey Vero cells assessed as inhibition of virus-induced cytopathicity. It counts as functional, organism-based.
A short description of series [13]: Cytotoxicity against HEL cells assessed as alteration of cell morphology by microscopic analysis. It counts as cell-based. Conditions: human. The procedure, abridged:
as §1

For another series, the system named is Coxsackievirus B4. Nature of the series: Antiviral activity against Coxsackie virus B4 infected in African green monkey Vero cells assessed as inhibition of virus-induced cytopathicity. It counts as functional, organism-based. Conditions: Enterovirus B.
The test system of series [14] is Human alphaherpesvirus 1. Nature of the series: Antiviral activity against Herpes simplex virus 1 KOS infected in HEL cells assessed as inhibition of virus-induced cytopathicity. It counts as functional, organism-based. Conditions: Human alphaherpesvirus 1, KOS.
Another series concerns Vaccinia virus. The series is described as follows: Antiviral activity against Vaccinia virus infected in HEL cells assessed as inhibition of virus-induced cytopathicity. It counts as functional, organism-based. Conditions: Orthopoxvirus vaccinia.
For series [15], the system named is Human betaherpesvirus 5. Nature of the series: Antiviral activity against Human cytomegalovirus Davis infected in HEL cells assessed as inhibition of virus-induced cytopathicity. It counts as functional, organism-based. Conditions: Human betaherpesvirus 5, Davis.
For series [16], the system named is Human alphaherpesvirus 3. The series is described as follows: Antiviral activity against thymidine kinase expressing Varicella-Zoster virus infected in HEL cells assessed as reduction in virus plaque formation. It counts as functional, organism-based. The following applies: Human alphaherpesvirus 3, HEL.
For series [17], the system named is Mammalian orthoreovirus 1. The series is described as follows: Antiviral activity against Reovirus-1 infected in human HeLa cells assessed as inhibition of virus-induced cytopathicity. It counts as functional, organism-based. The following applies: Mammalian orthoreovirus 1, HeLa.
The next series relates to Human respirovirus 3. Nature of the series: Antiviral activity against Parainfluenza virus 3 infected in human HeLa cells assessed as inhibition of virus-induced cytopathicity. Conditions: Human respirovirus 3, HeLa. It counts as functional, organism-based.
Series [18] relates to Respiratory syncytial virus. The series is described as follows: Antiviral activity against Respiratory syncytial virus infected in human HeLa cells assessed as inhibition of virus-induced cytopathicity. It counts as functional, organism-based.
Series [19] in a line: Cytotoxicity against human HeLa cells assessed as alteration of cell morphology by microscopic analysis. It counts as cell-based.
For another series, the system named is Yellow fever virus. Nature of the series: Antiviral activity against Yellow fever virus infected in African green monkey Vero cells assessed as inhibition of virus-induced cytopathicity. It counts as functional, organism-based.
Another series relates to Sindbis virus. The series is described as follows: Antiviral activity against Sindbis Virus infected in African green monkey Vero cells assessed as inhibition of virus-induced cytopathicity. It counts as functional, organism-based.
A further series deals with Human adenovirus 2. Nature of the series: Antiviral activity against Adenovirus 2 infected in HEL cells assessed as inhibition of virus-induced cytopathicity. It counts as functional, organism-based. Conditions: Human mastadenovirus C.

As to `CC(N)C12CC3CC(CC(C3)C1)C2` (stereo not given) [RIMANTADINE], the EC50 (usually the concentration giving half of the maximal effect) with Influenza A virus H3N2 [1] is 0.7 µM; in the series with Influenza A virus [2] it was over 200 µM; in the series on Influenza A virus [3], over 200 µM; with Influenza B virus [4], over 200 µM; in the series on Influenza B virus [5] it was over 200 µM; in the series on Influenza A virus H3N2 [6], 0.4 µM. In addition, in [7], the MCC was over 200 µM.

Consider `C/C(=C\CP(=O)(N[C@@H](C)C(=O)OCc1ccccc1)Oc1cccc2c1CCCC2)Cn1ccc(=O)[nH]c1=O` (stereo not given in full), for which the EC50 is over 100 µM in the series with Human alphaherpesvirus 2; over 100 µM in the series on Human coronavirus 229E; over 100 µM in the series with Human alphaherpesvirus 1 [8]; 52.5 µM with Human alphaherpesvirus 3 [9]; over 100 µM with Human betaherpesvirus 5 [10]; over 100 µM in the series on Influenza A virus H3N2 [1]. Besides, the EC50 (in [11]; in the series on Influenza A virus [2]; with Punta Toro virus; in the series on Coxsackievirus B4; in the series with Influenza A virus [3]; in the series on Human alphaherpesvirus 1 [14]) was over 100 µM throughout. Further, the EC50 was over 100 µM in the series on Vaccinia virus; over 100 µM with Human betaherpesvirus 5 [15]; over 100 µM in the series on Influenza B virus [4]; 55.7 µM in the series with Human alphaherpesvirus 3 [16]; over 100 µM in the series on Influenza B virus [5]; over 100 µM in series [17]. The EC50 (in the series on Human respirovirus 3; in [18]; in the series on Yellow fever virus; in the series on Sindbis virus; in the series with Human adenovirus 2; with Influenza A virus H3N2 [6]) was over 100 µM each time. The MCC is at least 100 µM in [12], over 100 µM in series [13], at least 100 µM in [19] and over 100 µM in [7].

As to `Cc1cn([C@H]2C[C@H](F)[C@@H](CO)O2)c(=O)[nH]c1=O` [ALOVUDINE], the MCC in [13] was over 250 µM. The EC50 with Human adenovirus 2 was 1.2 µM.

Turning to `CCOC(=O)C1=C[C@@H](OC(CC)CC)[C@H](NC(C)=O)[C@@H](N)C1` [OSELTAMIVIR], the EC50 with Influenza A virus H3N2 [1] was over 100 µM; in the series on Influenza A virus [2] it was 1.5 µM; in the series with Influenza A virus [3], 0.2 µM; with Influenza B virus [4], 2.9 µM; in the series on Influenza A virus H3N2 [6], over 100 µM. For the same compound, the MCC in series [7] is over 100 µM.

Regarding `C/C(=C\CP(=O)(N[C@@H](C)C(=O)OC(C)C)Oc1cccc2ccccc12)Cn1cc(C)c(=O)[nH]c1=O` (stereo not given in full), the EC50 in the series on Human alphaherpesvirus 2, with Human coronavirus 229E, in the series with Human alphaherpesvirus 1 [8], in the series on Human alphaherpesvirus 3 [9], in the series on Human betaherpesvirus 5 [10] and in the series with Influenza A virus H3N2 [1] was over 100 µM throughout. Also, the EC50 (in [11]; in the series with Influenza A virus [2]; in the series on Punta Toro virus; in the series on Coxsackievirus B4; in the series with Influenza A virus [3]; in the series with Human alphaherpesvirus 1 [14]) was over 100 µM throughout. Besides, the EC50 (in the series on Vaccinia virus; in the series on Human betaherpesvirus 5 [15]; with Influenza B virus [4]; in the series with Influenza B virus [5]; in series [17]; in the series on Human respirovirus 3) was over 100 µM throughout. Further, the EC50 (in series [18]; in the series with Yellow fever virus; in the series on Sindbis virus; in the series with Human adenovirus 2; with Influenza A virus H3N2 [6]) was over 100 µM in each case. Besides, the MCC was at least 20 µM in [12], over 100 µM in series [13], at least 20 µM in series [19] and over 100 µM in [7].

For `O=c1[nH]c(=O)n([C@H]2C[C@H](O)[C@@H](CO)O2)cc1/C=C/Br` [BRIVUDINE], the EC50 worked out at 0.57 µM with Human alphaherpesvirus 3 [9] and 19 µM in the series on Vaccinia virus. Moreover, the MCC in [13] was in the range of 250 to 300 µM.

For `C/C(=C/CP(=O)(N[C@@H](C)C(=O)OC(C)C)Oc1cccc2c1CCCC2)Cn1cc(C)c(=O)[nH]c1=O` (stereo not given in full), the EC50 in the series on Human alphaherpesvirus 2 was over 100 µM; in the series on Human coronavirus 229E, over 100 µM; in the series on Human alphaherpesvirus 1 [8], over 100 µM; in the series with Human alphaherpesvirus 3 [9] it was over 20 µM; in the series with Influenza A virus H3N2 [1], over 100 µM; in series [11], over 100 µM. The EC50 with Influenza A virus [2] is over 100 µM; in the series on Punta Toro virus, 45 µM; in the series on Coxsackievirus B4 it was 58 µM; in the series with Influenza A virus [3] it was over 100 µM; with Human alphaherpesvirus 1 [14] it was over 100 µM; in the series with Vaccinia virus it was over 100 µM. The EC50 with Human betaherpesvirus 5 [15] is over 20 µM; in the series with Influenza B virus [4], over 100 µM; in the series with Human alphaherpesvirus 3 [16] it was over 20 µM; with Influenza B virus [5] it was over 100 µM; in series [17], over 100 µM; with Human respirovirus 3, over 100 µM. For the same compound, the EC50 in series [18] was over 100 µM; with Yellow fever virus, 58 µM; with Sindbis virus, 45 µM; in the series with Human adenovirus 2, over 100 µM; in the series with Influenza A virus H3N2 [6] it was over 100 µM. The MCC was over 100 µM in series [12], 100 µM in series [13], over 100 µM in series [19] and 100 µM in series [7].
